Data from PMC7785655 (Toxicology, 2020).
Like-named read-outs stand apart in the source and are kept apart here.

Key:
[1] = system: primary human hepatocytes; settings: cited from earlier work
[2] = Drug recovery from 2D cultures or LAMPS chip effluent; assay type: in vitro ADME, human; settings: human; for recovery: primary human hepatocytes, 2D cultures or LAMPS chips
In short: (§1)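 Hepatocytes were seeded from thaw at 2.75×10^6 cells/mL into fibronectin/collagen I-coated chips or 96-well plates, then overlaid with THP-1, EA.hy926 and LX-2 cells. Drugs in 0.1% DMSO vehicle were added on day 0. Chips were perfused at 15 μL/hour, and 2D media were exchanged daily for up to 10 days. Drugs in effluent or medium were quantified by LC-MS/MS and expressed as % of starting concentration. Values are mean±SEM, n=3–9.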

[3] = as above; assay type: in vitro ADME; settings: human, iCell hepatocytes
In short: as §1

[4] = system: primary human hepatocytes; test: as above; assay type: in vitro ADME; settings: primary human hepatocytes; effect most pronounced for these drugs
In short: as §1

[5] = system: primary human hepatocytes; test: Drug effects on viability and function; assay type: cell-based; settings: both laboratories
[6] = system: primary human hepatocytes; test: Drug effects on viability and function in 2D monolayer cultures; assay type: cell-based; settings: day 10; 2D cultures with primary hepatocytes; Tolcapone 88 μM, Trovafloxacin 150 μM, LPS 1 μg/mL
[7] = Tolcapone 88 μM, 5 days, vs No Treatment
[8] = 2D monolayer-cultured primary human hepatocytes

recovery [3]	recovery ([3]; LAMPS chips and 2D monolayer)	Structure (SMILES)	recovery [2]	recovery in LAMPS chips compared with 2D monolayer cultures [4]	cell viability [6]	also measured
10 to 40%	~100%	Cc1ccc(C(=O)c2cc(O)c(O)c([N+](=O)[O-])c2)cc1 [Tolcapone]			pronounced effects	albumin production [5, 7]: statistically significant decrease; urea production [5, 7]: statistically significant decrease
10 to 40%	~100%	Cc1c(C)c2c(c(C)c1O)CCC(C)(COc1ccc(CC3SC(=O)NC3=O)cc1)O2 (centres unmarked) [Troglitazone]		lower recovery than 2D monolayer cultures		recovery at 28 µM [2, 8]: > 10%; recovery at 1 day, 28 µM [2, 8]: < 1%

The next lines start with the molecule.

Structure (SMILES)	recovery [3]	recovery ([3]; LAMPS chips and 2D monolayer)	recovery [2]	recovery in LAMPS chips compared with 2D monolayer cultures [4]	cell viability [6]	also measured
Cn1c(=O)c2c(ncn2C)n(C)c1=O [Caffeine]			~100%			effect on LDH levels ([1]; Caffeine 600 μM, previous study in Laboratory 2, different donor hepatocytes, ref Vernetti et al. 2016): reduced; effect on albumin [1]: without significant effect; effect on urea [1]: without significant effect
CCc1ccc(CCOc2ccc(CC3SC(=O)NC3=O)cc2)nc1 (centres unmarked) [Pioglitazone]	10 to 40%	~100%		lower recovery than 2D monolayer cultures		
CN(CCOc1ccc(CC2SC(=O)NC2=O)cc1)c1ccccn1 (centres unmarked) [Rosiglitazone]	10 to 40%	~100%				
N[C@@H]1[C@H]2CN(c3nc4c(cc3F)c(=O)c(C(=O)O)cn4-c3ccc(F)cc3F)C[C@@H]12 [Trovafloxacin]			~100%		pronounced effects	effect on LDH ([5]; Trovafloxacin 150 μM): significant effects; effect on albumin ([5]; Trovafloxacin 150 μM): significant effects
